Here are results for six compounds from ChEMBL document CHEMBL1129397, “Synthesis and biological activity of aromatic amino acid phosphoramidates of 5-fluoro-2'-deoxyuridine and 1-beta-arabinofuranosylcytosine: evidence of phosphoramidase activity” (J Med Chem, 1996).

Where only a bound is given, the exact number is not on record here.

The test system of experiment [1] is CCRF-CEM. Nature of the experiment: In vitro cytotoxicity of compounds were determined on Inhibition of human leukemia cell line(CCRF-CEM). It is filed as functional, cell-based. In a few lines: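 CCRF-CEM cells, or a CEM-TK⁻ variant with less than 1% of wild-type thymidine kinase activity, were grown in RPMI 1640 with 20% heat-inactivated FBS, penicillin, streptomycin and 0.5% human IL-2. Cells were cultured with or without compound for 48 h at 37 °C in 5% CO2. Proliferation and viability were then counted by trypan blue dye exclusion.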

The subject of experiment [2] is L1210. Nature of the experiment: In vitro cytotoxicity of compounds were determined on murine leukemia cell line (L1210). Format: functional, cell-based. As to conditions: Mus musculus. In a few lines: (§1)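 Cells were cultured with or without compound for 48 h at 37 °C in a 5% CO2–95% air atmosphere. Portions were then counted for proliferation and viability by trypan blue dye exclusion. IC50 was taken from the remaining viable cell number.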

The target of experiment [3] is T1, Thymidylate synthase (Mus musculus, UniProt P07607). Nature of the experiment: Inhibition of cellular thymidylate synthase activity of mouse fibroblast (L929 TK-) in intact cells. It is filed as cell-based.
The target in experiment [4] is T1, Thymidylate synthase. Put plainly: Inhibition of cellular thymidylate synthase activity of mouse fibroblast (L929 TK-) in permeabilised cells. It is filed as cell-based.
In experiment [5] the target is T1, Thymidylate synthase. Put plainly: Inhibition of cellular thymidylate synthase activity of murine leukemia cell line (L1210) in intact cells. Format: cell-based.
Experiment [6] deals with T1, Thymidylate synthase. Nature of the experiment: Inhibition of cellular thymidylate synthase activity of murine leukemia cell line (L1210) in permeabilised cells. Format: cell-based.
Experiment [7] relates to CEM-TK(-) (Homo sapiens). Put plainly: In vitro cytotoxicity of compounds were determined on human leukemia cells (CEM-TK-).
Experiment [8] deals with L929 TK- (Mus musculus). Put plainly: In vitro cytotoxicity of compounds were determined on murine fibroblast cell line (L929 TK-) in.
Experiment [9] relates to L929. Nature of the experiment: In vitro cytotoxicity of compounds were determined on mouse fibroblast (L929 TK-). It is filed as functional, cell-based. In a few lines: as §1
Experiment [10] deals with CEM-TK(-). Put plainly: In vitro cytotoxicity of compounds were determined on Inhibition of human leukemia cell line (CEM-TK).
Experiment [11] addresses T1, Thymidylate synthase. Put plainly: Inhibition of cellular thymidylate synthase activity of mouse fibroblast (L929 TK-) in permeabilised cells. It is filed as cell-based. The method in brief: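 L929 TK⁻ cells were permeabilized with high-molecular-weight dextran sulfate. Intracellular thymidylate synthase activity was then measured in situ by tritium release, and IC50 values were determined.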

The IC50 is the point on the concentration scale where inhibition reaches its midpoint. The low end stands for greater potency, the high end for weaker potency.

T1 sequence (P07607 whole entry): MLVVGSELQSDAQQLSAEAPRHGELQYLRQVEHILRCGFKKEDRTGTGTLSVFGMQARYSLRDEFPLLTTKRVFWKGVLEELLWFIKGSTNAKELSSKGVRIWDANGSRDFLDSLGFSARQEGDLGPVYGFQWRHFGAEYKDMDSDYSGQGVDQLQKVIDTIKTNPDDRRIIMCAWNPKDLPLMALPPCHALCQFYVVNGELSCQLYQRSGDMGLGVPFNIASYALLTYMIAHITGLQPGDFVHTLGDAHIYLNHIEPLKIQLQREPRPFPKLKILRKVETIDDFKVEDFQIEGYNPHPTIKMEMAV

As to `COC(=O)[C@@H](NP(=O)(O)OC[C@H]1O[C@@H](n2cc(F)c(=O)[nH]c2=O)C[C@@H]1O)C1C=Nc2ccccc21` (some centres undefined), the half-maximal inhibitory concentration (IC50) is 0.32 µM in experiment [1]; 0.4 µM in [2]; 0.67 µM in experiment [3]; over 1000 µM in experiment [4]; 12 µM in [5]; 2.3 µM in experiment [6]. Further, the IC50 amounted to 58.1 µM in [7] and 240 µM in experiment [8].
As for `Nc1ccn([C@@H]2O[C@H](COP(=O)(O)O)[C@@H](O)[C@H]2O)c(=O)n1`, it took 0.1 µM to reach half-maximal inhibition in experiment [1] (IC50).
For `COC(=O)[C@H](Cc1ccccc1)NP(=O)(O)OCC1OC(n2cc(F)c(=O)[nH]c2=O)CC1O` (some centres undefined), the IC50 in experiment [1] was 0.32 µM; in [2], 0.41 µM; in experiment [9], 200 µM; in [3] it was over 1000 µM; in [4] it was 1.1 µM; in experiment [5], 21 µM. Also, the IC50 in [6] came out at 5 µM; in [10] it was 86.5 µM.
In the case of `O=c1[nH]c(=O)n([C@H]2C[C@H](O)[C@@H](COP(=O)(O)O)O2)cc1F` [5-FLUORODEOXYURIDYLATE], the IC50 was 0.0055 µM in [1], 0.015 µM in [2] and 6.8 µM in experiment [9].
`Nc1ccn([C@@H]2O[C@H](CO)[C@@H](O)[C@@H]2O)c(=O)n1` [CYTARABINE] had an IC50 in experiment [1] of 0.09 µM.
Take `O=c1[nH]c(=O)n([C@H]2C[C@H](O)[C@@H](CO)O2)cc1F` [FLOXURIDINE]: the 50% inhibitory concentration (IC50) worked out at 0.002 µM in experiment [1]; 0.012 µM in experiment [2]; 7.7 µM in experiment [9]; 7.3 µM in experiment [3]; 11 µM in [11]; 0.043 µM in experiment [5]. The figures for the IC50 in experiment [6] and in experiment [10] were 59 µM and 66.3 µM, respectively.
